Screens as filed in PubChem.
A selection: hits, their analogues and other compounds. The true share with any hit is near 5.8%.
Pf Dd2 growth: P. falciparum Dd2 growth inhibitors, primary screen, SYBR Green fluorescence, single dose replicates. AID 1159554, 2015. 72 h; stronger effect = lower value. 94,000 tested, 2.3% active. activity change, % at 10 µM; in the data active means activity change below about -80%
KDM4C inh: inhibitors of GASC-1 (KDM4C) histone demethylase, primary screen, biochemical, single concentration HTS; Lysine-specific demethylase 4C (Homo sapiens), Q9H3R0; GST-KDM4C 2-372, H3K9me3 peptide, LANCE TR-FRET; inhibition, % at 12.5 µM; 96,000 tested, 0.15% active;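 active means mean replicate inhibition above about 25%, with at least 55% of replicates also reaching it, limit read from the data, passing the limit was not always enough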
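Compound: one test concentration per compound; Material: GST-GASC-1 enzyme fragment 2-372; Amount: GASC-1 enzyme at 10 nM final in reaction; Also added: H3K9me3 peptide substrate, Fe(II), 2-oxoglutarate; Technique: LANCE TR-FRET; Times: 30 min demethylation and 1 h detection at room temperature.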
IDH1 R132H inh: inhibitors of IDH1 R132H reductase, primary screen, biochemical, plate reader, single point | Isocitrate dehydrogenase [NADP] cytoplasmic (Homo sapiens), O75874 | diaphorase/resazurin fluorescence, 60 min | inhibition, % at 10 µM | 70,000 tested, 0.18% active | AID 624101, 2012; in the data active means inhibition above about 34%;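 further: 0% = DMSO and 100% = no enzyme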
Target sequence (O75874 whole entry R132H): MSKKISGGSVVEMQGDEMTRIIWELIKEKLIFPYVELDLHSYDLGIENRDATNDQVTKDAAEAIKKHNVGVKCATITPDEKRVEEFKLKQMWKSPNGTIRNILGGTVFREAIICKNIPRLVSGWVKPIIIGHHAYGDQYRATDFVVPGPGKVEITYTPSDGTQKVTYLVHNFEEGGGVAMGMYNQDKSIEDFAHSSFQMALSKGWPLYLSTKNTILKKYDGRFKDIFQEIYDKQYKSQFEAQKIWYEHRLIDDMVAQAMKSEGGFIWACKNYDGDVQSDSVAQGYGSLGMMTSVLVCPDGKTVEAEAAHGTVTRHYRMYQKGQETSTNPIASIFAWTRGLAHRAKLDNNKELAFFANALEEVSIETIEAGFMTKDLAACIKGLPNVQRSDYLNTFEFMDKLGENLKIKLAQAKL
Tcruzi prolif: T. cruzi intracellular proliferation inhibitors, primary screen, cell-based, beta-gal Tulahuen parasites, NIH3T3 host, luminescence; T. cruzi beta-gal in NIH3T3, GalScreen luminescence, 90 h; inhibition, % at 8.34 µM; 77,000 tested, 5.9% active; AID 624255, 2012;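 active means mean inhibition above about 93%, with at least 55% of replicates each passing it, limit read from the data, passing the limit was not always enough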
* = called active by the depositor.

How did CO[C@H]1CN(C)C(=O)c2ccc(NS(=O)(=O)c3cccc(F)c3)cc2OC[C@H](C)N(Cc2cc(F)ccc2F)C[C@H]1C do in these assays?
Pf Dd2 growth: -27; KDM4C inh: 0; IDH1 R132H inh: 0

Results for CN(C)CC(=O)N1CCCCN2[C@H](C1)[C@H](c1ccc(/C=C/c3ccccc3)cc1)[C@@H]2CO ?
Pf Dd2 growth: -5; KDM4C inh: -1; Tcruzi prolif: 75

How did CCCN(C)C[C@H]1Oc2cc(C#Cc3cccnc3)ccc2S(=O)(=O)N([C@@H](C)CO)C[C@H]1C do in these assays?
Pf Dd2 growth: -84*; KDM4C inh: -1; IDH1 R132H inh: -5; Tcruzi prolif: 15

Results for COc1ccc(S(=O)(=O)N(C)C[C@@H]2OCCCC[C@@H](C)Oc3ccc(NC(=O)Nc4ccccc4)cc3C(=O)N([C@@H](C)CO)C[C@@H]2C)cc1 ?
Pf Dd2 growth: -83*; KDM4C inh: 0; IDH1 R132H inh: -1; Tcruzi prolif: 74

What do the screens show for `COc1ccc(S(=O)(=O)Nc2ccc3c(c2)CC(=O)N([C@H](C)CO)C[C@@H](C)[C@@H](CN(C)Cc2ccccc2)O3)cc1`?
Pf Dd2 growth: -9; KDM4C inh: -1; IDH1 R132H inh: 0; Tcruzi prolif: 87

How did C[C@H](CO)N1C[C@H](C)[C@@H](CN(C)Cc2cccnc2)Oc2cc(/C=C/c3ccccc3)ccc2S1(=O)=O do in these assays?
Pf Dd2 growth: -89*; KDM4C inh: 9

How did C[C@@H]1CN([C@@H](C)CO)S(=O)(=O)c2ccc(-c3cccc(C#N)c3)cc2O[C@H]1CN(C)Cc1cccc(F)c1 do in these assays?
Pf Dd2 growth: -84*; IDH1 R132H inh: 3; Tcruzi prolif: 94

Results for COc1ccc(OC)c(-c2cc(C(=O)NC(C)c3ccc(OC)c(OC)c3)c3ccccc3n2)c1 (stereo not given) ?
IDH1 R132H inh: 0

How did O=C(COc1ccc(Cl)cc1Br)Nc1ccccc1C(=O)Nc1ccccc1 do in these assays?
IDH1 R132H inh: -1

Results for C[C@@H]1CCCCO[C@H](CN(C)Cc2ccncc2)[C@H](C)CN([C@H](C)CO)C(=O)c2cc(NC(=O)Nc3ccc(C(F)(F)F)cc3)ccc2O1 ?
Pf Dd2 growth: -84*; KDM4C inh: 2; Tcruzi prolif: 87

Results for C[C@@H](O)C#Cc1ccc([C@H]2[C@H]3CN(S(=O)(=O)Cc4ccccc4)CCCCN3[C@H]2CO)cc1 ?
Pf Dd2 growth: -9; KDM4C inh: 0; Tcruzi prolif: 44

What do the screens show for `OC[C@@H]1[C@@H](c2ccccc2)C2(CN(Cc3ccccc3F)C2)N1Cc1ccccc1F`?
Pf Dd2 growth: -88*; KDM4C inh: -2

Results for COc1cccc(S(=O)(=O)N(C)C[C@@H]2OCc3ccccc3-c3c(n(C)c4ccccc34)C(=O)N([C@H](C)CO)C[C@@H]2C)c1 ?
Pf Dd2 growth: -89*; KDM4C inh: -4; Tcruzi prolif: 74

Results for CC(C)(C)NC(=O)Cn1cc(C(=O)c2ccco2)c2ccccc21 ?
IDH1 R132H inh: 0

How did N#CCc1ccc(NC(=O)CN2C(=O)c3ccccc3S2(=O)=O)cc1 do in these assays?
IDH1 R132H inh: -1

Results for C[C@@H]1CN([C@@H](C)CO)C(=O)c2cc(NC(=O)Nc3ccc(F)cc3)ccc2O[C@@H](C)CCCCO[C@H]1CN(C)C(=O)C1CCCCC1 ?
Pf Dd2 growth: -52; KDM4C inh: 0; IDH1 R132H inh: 2; Tcruzi prolif: 82

What do the screens show for `N#Cc1ccc(-c2ccc([C@@H]3[C@@H]4CN(C(=O)Nc5ccc6c(c5)OCO6)C[C@H]3N4)cc2)cc1`?
Pf Dd2 growth: -87*; KDM4C inh: 1

What do the screens show for `C[C@H]1CN([C@@H](C)CO)C(=O)c2c(c3ccccc3n2C)-c2ccccc2CO[C@@H]1CN(C)C(=O)Cc1ccccc1`?
Pf Dd2 growth: -91*; KDM4C inh: -2; Tcruzi prolif: 77

Results for COc1ccc(S(=O)(=O)N(C)C[C@@H]2OCCCC[C@@H](C)Oc3ccc(NS(=O)(=O)c4ccc(C)cc4)cc3C(=O)N([C@@H](C)CO)C[C@H]2C)cc1 ?
Pf Dd2 growth: -43; KDM4C inh: 0; Tcruzi prolif: 102*

What do the screens show for `COc1ccc(NC(=O)N(C)C[C@H]2Oc3c(NC(=O)Nc4ccc5c(c4)OCO5)cccc3C(=O)N([C@@H](C)CO)C[C@H]2C)cc1`?
Pf Dd2 growth: -86*; KDM4C inh: -3; Tcruzi prolif: -2
